CHO parental Ca: counter-screen: ATP calcium response change in parental CHO cells; actives 0.63% (n = 330,000); parental CHO-K1, ATP-induced calcium, Fluo-8 fluorescence; inhibition, % at 5.6 µM; AID 463079;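 active = inhibition above that plate's mean sample inhibition plus 3 SD, cut at about 26% in these data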;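 note: 0% = ATP-challenged DMSO wells and 100% = DMSO wells without ATP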
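Assay system: untransfected parental CHO cell line. Also added: ATP agonist challenge. Dosing: one dose, 5.6 µM nominal. Measured by: Fluo-8 fluorescence. Read-out: % inhibition. Benchmarks: ATP wells versus no-ATP DMSO wells. Repeats: no replicates.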
TAAR1 antag: human TAAR1 antagonism | Q96RJ0 | CHO RD-HGA16 TAAR1, Fluo-8 calcium fluorescence, antagonist | inhibition, % at 3 µM | actives 1.5% (n = 360,000);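 active = inhibition above a per-plate cutoff, the mean inhibition of test compounds on that plate plus 3 SD, cut at about 49% in these data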;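 note: 0% = DMSO plus EC80 beta-PEA response and 100% = DMSO alone without agonist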
Target sequence (Q96RJ0 whole entry, looked up): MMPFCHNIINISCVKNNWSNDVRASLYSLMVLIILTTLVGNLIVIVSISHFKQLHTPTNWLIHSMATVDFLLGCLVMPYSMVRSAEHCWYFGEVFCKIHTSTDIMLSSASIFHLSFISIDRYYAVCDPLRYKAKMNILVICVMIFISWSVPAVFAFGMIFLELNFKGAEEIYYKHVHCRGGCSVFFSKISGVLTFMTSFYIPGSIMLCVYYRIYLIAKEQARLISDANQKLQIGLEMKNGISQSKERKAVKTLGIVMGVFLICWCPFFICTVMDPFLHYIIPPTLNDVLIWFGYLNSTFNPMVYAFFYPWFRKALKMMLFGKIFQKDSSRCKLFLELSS
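Test system: CHO RD-HGA16 cells bearing hTAAR1 | Reagent: β-PEA, EC80 | Compound dosing: 3 µM, single point | Schedule: Dye loading 75 min at 37 °C, then 30 min room temperature | Signal: Calcium fluorescence with Fluo-8 | Evaluation: Percent inhibition of PEA-evoked calcium signal, max/basal emission ratio | Control set: DMSO-only wells and EC80 β-PEA-stimulated wells | Repeats: Singlicate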
OX1R antag-1: OX1R (human) antagonism. O43613. OX1R-expressing cells, FRET antagonist read-out. inhibition, % at 6.6 µM. actives 1.8% (n = 330,000); in the data active = inhibition mostly above about 38%, no sharp cut-off; inactive = mostly below about 40%;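 note: 0% = agonist challenge alone and 100% = reference antagonist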
GPR7 antag: blocks human GPR7 receptor signaling | inhibition, % at 4.4 µM | P48145 | actives 1.1% (n = 290,000) | GPR7-expressing cells, fluorescence antagonist assay; in the data active = inhibition above about 16%, passing the limit was not always enough;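 note: cells stimulated with the agonist NPW; 0% = agonist with vehicle and 100% = vehicle without agonist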
Target sequence (P48145 whole entry, looked up): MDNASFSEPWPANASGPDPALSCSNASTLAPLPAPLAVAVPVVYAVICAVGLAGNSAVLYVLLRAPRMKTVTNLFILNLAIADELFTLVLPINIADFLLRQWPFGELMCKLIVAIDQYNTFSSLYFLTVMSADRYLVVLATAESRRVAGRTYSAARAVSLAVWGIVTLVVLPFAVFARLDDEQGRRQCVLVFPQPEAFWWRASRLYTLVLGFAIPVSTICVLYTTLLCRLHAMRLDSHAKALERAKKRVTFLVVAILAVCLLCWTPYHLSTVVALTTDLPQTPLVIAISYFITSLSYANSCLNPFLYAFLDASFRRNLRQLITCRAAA
TAAR1 agonist: human TAAR1 agonism | actives 0.99% (n = 360,000) | Q96RJ0 | activation, % at 3 µM | CHO RD-HGA16 TAAR1, Fluo-8 calcium fluorescence; vehicle wells 0%, saturating PEA agonist 100%;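 active = activation above the mean activation of all test compounds in the run plus 3 SD, cut at about 38% in these data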
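Assay system: CHO-derived RD-HGA16 cells with stable Gα16 and human TAAR1; timing: 17-24 h seeding, 75 min 37 °C dye, 30 min RT; read-out: % activation from peak over basal fluorescence ratio, DMSO-to-PEA scaled; measured by: kinetic Fluo-8 calcium fluorescence; benchmarks: low control DMSO, high control PEA (EC100); doses: 3 µM single concentration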
OX1R antag-2: human HCRTR1 antagonism. O43613. actives 0.43% (n = 330,000). CHO/OX1R cells, Fluo-8 calcium fluorescence, orexin A. inhibition, % at 5 µM;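 active = inhibition above its plate's threshold, mean inhibition of all tested compounds on the plate plus 3 SD, cut at about 37% in these data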;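 note: 0% = orexin A challenge wells and 100% = SB-334867-A antagonist wells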
* = called active by the depositor. In the library only some 4.6% were active in any assay of this set; here they are far more common.

Screening Cc1cc(OCC(O)CN(C)C(=O)C(C)Oc2ccccc2)ccc1Cl (configuration not stated) returned CHO parental Ca -14, TAAR1 antag -24, OX1R antag-1 48*, GPR7 antag 15, TAAR1 agonist 2 and OX1R antag-2 12.
`Cc1onc(-c2c(Cl)cccc2Cl)c1C(=O)N1CCCc2ccccc21` gave CHO parental Ca -23, TAAR1 antag -13, OX1R antag-1 55*, GPR7 antag -11, TAAR1 agonist -2 and OX1R antag-2 33.
`CC(=O)Nc1ccc(OCC(O)Cn2c3ccccc3c3ccccc32)cc1` (configuration not stated) gave CHO parental Ca -4, TAAR1 antag -8, OX1R antag-1 12, GPR7 antag 7, TAAR1 agonist 22 and OX1R antag-2 5.
For O=C(COC(=O)c1ccccc1NCc1ccco1)Nc1ccc2c(c1)OCO2 the results were CHO parental Ca -6, TAAR1 antag 13, OX1R antag-1 34, GPR7 antag -7, TAAR1 agonist 30 and OX1R antag-2 -7.
For Cc1nc(SCc2nc3ccccc3[nH]2)c2oc3ccccc3c2n1 the results were CHO parental Ca -33, TAAR1 antag 16, OX1R antag-1 79*, GPR7 antag -2, TAAR1 agonist 13 and OX1R antag-2 -8.
For O=C(Nc1ccccc1)c1ccccc1OCc1cccc([N+](=O)[O-])c1 the results were CHO parental Ca 4, TAAR1 antag 8, OX1R antag-1 27, GPR7 antag 0, TAAR1 agonist 1 and OX1R antag-2 1.
Screening Cc1ccc(N/C(N)=N/c2nc(C)cc(N3CCCCC3)n2)c(C)c1 returned CHO parental Ca 9, TAAR1 antag 24, OX1R antag-1 21, GPR7 antag 27*, TAAR1 agonist 22 and OX1R antag-2 -1.
`CCc1c(C)nc(SCC(N)=O)c(C#N)c1C` gave CHO parental Ca -12, TAAR1 antag -8, OX1R antag-1 6, GPR7 antag -9, TAAR1 agonist 2 and OX1R antag-2 -7.
COc1cccc(-c2cc(C(=O)Nc3cccc(O)c3)no2)c1 was read as CHO parental Ca -6, TAAR1 antag 34, OX1R antag-1 71*, GPR7 antag -11, TAAR1 agonist 8 and OX1R antag-2 15.
Screening O=C(O)Cn1cc(/C=c2/sc3nc4ccccc4n3c2=O)c2ccccc21 returned CHO parental Ca -12, TAAR1 antag 8, OX1R antag-1 59*, GPR7 antag 16, TAAR1 agonist 5 and OX1R antag-2 19.
COc1ccc(Cl)cc1NC(=O)COC(=O)CNC(=O)c1ccc([N+](=O)[O-])c(C)c1 was read as CHO parental Ca -16, TAAR1 antag 4, OX1R antag-1 9, GPR7 antag -8, TAAR1 agonist 0 and OX1R antag-2 -13.
CN1CCN(C(=O)/C=C/c2ccc([N+](=O)[O-])cc2)CC1 was read as CHO parental Ca -10, TAAR1 antag 15, OX1R antag-1 61*, GPR7 antag -5, TAAR1 agonist 1 and OX1R antag-2 -7.
CCC(=O)NC(c1cc(Cl)c2ccccc2c1O)C1CC1 (configuration not stated) was read as CHO parental Ca -13, TAAR1 antag 19, OX1R antag-1 63*, TAAR1 agonist 5 and OX1R antag-2 45.
For CCCN1C(=O)/C(=C\C=C2/Sc3ccccc3N2CC)SC1=S the results were GPR7 antag -12.
`COc1ccc(OC)c(S(=O)(=O)N2CCN(c3ccccn3)CC2)c1` gave CHO parental Ca -3, TAAR1 antag 15, OX1R antag-1 13, GPR7 antag 13, TAAR1 agonist 0 and OX1R antag-2 2.
`NC(=O)C1CCN(C(=O)c2cc(Cl)c3c(c2)OCCO3)CC1` gave CHO parental Ca -1, TAAR1 antag 0, OX1R antag-1 -2, TAAR1 agonist 1 and OX1R antag-2 -12.
Screening COc1ccccc1C(=O)NCCC(=O)NCCC12CC3CC(CC(C3)C1)C2 returned CHO parental Ca -20, TAAR1 antag -25, OX1R antag-1 9, GPR7 antag -12, TAAR1 agonist -4 and OX1R antag-2 -21.
`Cc1cc(OCC(=O)N(C)C2CCCCC2)ccc1Cl` gave CHO parental Ca -19, TAAR1 antag -1, OX1R antag-1 27, GPR7 antag -5, TAAR1 agonist 1 and OX1R antag-2 -23.
For Cn1ccsc1=NC(=O)c1ccc([N+](=O)[O-])o1 the results were CHO parental Ca -3, TAAR1 antag -25, OX1R antag-1 105*, GPR7 antag -6, TAAR1 agonist 3 and OX1R antag-2 -2.
Screening O=C(COc1ccc2ccccc2c1)Nc1ccc(Cc2ccncc2)cc1 returned CHO parental Ca 24, TAAR1 antag 26, OX1R antag-1 35, GPR7 antag -3, TAAR1 agonist 3 and OX1R antag-2 59*.
COc1ccccc1N1CCN(C(=O)c2cc(S(=O)(=O)N3CCCCC3)ccc2C)CC1 was read as CHO parental Ca -24, TAAR1 antag 24, OX1R antag-1 6, TAAR1 agonist 11 and OX1R antag-2 -18.
Screening O=S(=O)(NCc1csc(-c2cccnc2)n1)c1ccc(Cl)s1 returned CHO parental Ca -13, TAAR1 antag -6, OX1R antag-1 41*, GPR7 antag 13, TAAR1 agonist 1 and OX1R antag-2 5.
For Cc1cc(C(=O)N2CCN(c3ccccc3O)CC2)c(C)o1 the results were CHO parental Ca -20, TAAR1 antag 22, OX1R antag-1 13, TAAR1 agonist 10 and OX1R antag-2 -21.
For COc1ccc(-c2cc(C(F)(F)F)nc(S(=O)(=O)CCCC(=O)Nc3cccc(O)c3)n2)cc1OC the results were TAAR1 antag 19, GPR7 antag -16 and TAAR1 agonist 10.
CCOC(=O)c1cccc(NC(=O)CCS(=O)(=O)c2cccc3nsnc23)c1 was read as CHO parental Ca -25, TAAR1 antag 1, OX1R antag-1 69, GPR7 antag -8, TAAR1 agonist 19 and OX1R antag-2 -34.
Screening COc1ccc(-c2csc(NC(=O)CCn3cnc4ccccc4c3=O)n2)cc1OC returned CHO parental Ca -15, TAAR1 antag 55*, OX1R antag-1 15, GPR7 antag -3, TAAR1 agonist 20 and OX1R antag-2 -9.
`CCc1ccccc1NC(=O)CSc1nc(-c2ccccc2)nn1C(=O)c1cccc([N+](=O)[O-])c1` gave CHO parental Ca -22, OX1R antag-1 42*, GPR7 antag -6 and OX1R antag-2 -17.
